In assay [1] the test system is Mus musculus. Kind of assay: Compound was evaluated for inhibitory activity in vivo against P388 leukemia cells in mice at a dose of 3.12 mg/kg upon intraperitoneal administration. The class given is functional. The method in brief:
(§1)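 Tumor source was ascites fluid implanted into BDF₁ mice. Tumor inoculation and drug dosing were both intraperitoneal, given once daily for 5 days (q1d × 5). Screening and data interpretation followed the general NCI protocol.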

The test system of assay [2] is L1210. Kind of assay: Cytotoxic activity against L1210 leukemia in vitro. Type of assay: functional, Mus musculus.
For assay [3], the system named is Mus musculus. Kind of assay: Compound was evaluated for inhibitory activity in vivo against P388 leukemia cells in mice at a dose of 6.25 mg/kg upon intraperitoneal administration. The class given is functional. The method in brief:
as §1

Assay [4] concerns P388. Kind of assay: Inhibitory activity in vivo against P388 leukemia cells in mice at a dose of 12.5 mg/kg upon intraperitoneal administration. Type of assay: functional, Mus musculus. In short, it runs like this: as §1
Assay [5] concerns Mus musculus. Kind of assay: Compound was evaluated for inhibitory activity against B-16 melanoma in mice at a dose of 1.56 mg/kg upon intraperitoneal administration. The class given is functional.
In assay [6] the test system is P388. Kind of assay: Inhibitory activity in vivo against P388 leukemia cells in mice at a dose of 25 mg/kg upon intraperitoneal administration. Type of assay: functional, Mus musculus. In short, it runs like this:
as §1

The species named for assay [7] is Homo sapiens. Kind of assay: Compound was tested for cytotoxic activity against human colon adenocarcinoma in vitro. The class given is functional.
The test system of assay [8] is Mus musculus. Kind of assay: Compound was evaluated for inhibitory activity against B-16 melanoma in mice at a dose of 12.5 mg/kg upon intraperitoneal administration. The class given is functional.
The test system of assay [9] is Mus musculus. Kind of assay: Compound was evaluated for inhibitory activity against B-16 melanoma in mice at a dose of 3.13 mg/kg upon intraperitoneal administration. Type of assay: functional.
Assay [10] has as its system Mus musculus. Kind of assay: Compound was evaluated for inhibitory activity against B-16 melanoma in mice at a dose of 25 mg/kg upon intraperitoneal administration. Type of assay: functional.
Assay [11] relates to Mus musculus. Kind of assay: Compound was evaluated for inhibitory activity against B-16 melanoma in mice at a dose of 6.25 mg/kg upon intraperitoneal administration. The class given is functional.
Assay [12] relates to Mus musculus. Kind of assay: Compound was evaluated for inhibitory activity in vivo against P388 leukemia cells in mice at a dose of 200 mg/kg upon intraperitoneal administration. Type of assay: functional. In short, it runs like this: as §1
For assay [13], the system named is L1210. Kind of assay: Compound was tested for cytotoxic activity against L1210 leukemia in vitro; IA means inactive. Type of assay: functional, cell-based. Particulars: Mus musculus.
In assay [14] the test system is P388. Kind of assay: Inhibitory activity in vivo against P388 leukemia cells in mice at a dose of 50 mg/kg upon intraperitoneal administration. The class given is functional, Mus musculus. In short, it runs like this:
as §1

Assay [15] relates to P388. Kind of assay: Inhibitory activity in vivo against P388 leukemia cells in mice at a dose of 100 mg/kg upon intraperitoneal administration. The class given is functional, Mus musculus. In short, it runs like this: as §1
The test system of assay [16] is Mus musculus. Kind of assay: Compound was evaluated for inhibitory activity in vivo against P388 leukemia cells in mice at a dose of 400 mg/kg upon intraperitoneal administration. The class given is functional. In short, it runs like this: as §1
The species entered for assay [17] is Homo sapiens. Kind of assay: Compound was tested for cytotoxic activity against human colon adenocarcinoma in vitro; IA means inactive. Type of assay: functional.
Assay [18] has as its system Mus musculus. Kind of assay: Compound was evaluated for inhibitory activity in vivo against P388 leukemia cells in mice at a dose of 120 mg/kg upon intraperitoneal administration. Type of assay: functional. In short, it runs like this: as §1
The species entered for assay [19] is Homo sapiens. Kind of assay: Compound was tested for cytotoxic activity against human colon adenocarcinoma in vitro; IA means Inactive. Type of assay: functional.
The test system of assay [20] is Mus musculus. Kind of assay: Compound was evaluated for inhibitory activity in vivo against P388 leukemia cells in mice at a dose of 60 mg/kg upon intraperitoneal administration. The class given is functional. In short, it runs like this: as §1
Assay [21] can be described thus: Cytotoxic activity against human colon adenocarcinoma in vitro. The class given is functional.
In assay [22] the test system is Mus musculus. Kind of assay: Compound was evaluated for inhibitory activity in vivo against P388 leukemia cells in mice at a dose of 8 mg/kg upon intraperitoneal administration. The class given is functional. In short, it runs like this:
as §1

Assay [23] deals with Mus musculus. Kind of assay: Compound was evaluated for inhibitory activity in vivo against P388 leukemia cells in mice at a dose of 2 mg/kg upon intraperitoneal administration. Type of assay: functional. The method in brief: as §1
For assay [24], the system named is Mus musculus. Kind of assay: Compound was evaluated for inhibitory activity in vivo against P388 leukemia cells in mice at a dose of 16 mg/kg upon intraperitoneal administration. Type of assay: functional. The method in brief: as §1
Assay [25] deals with Mus musculus. Kind of assay: Compound was evaluated for inhibitory activity in vivo against P388 leukemia cells in mice at a dose of 4 mg/kg upon intraperitoneal administration. The class given is functional. In short, it runs like this: as §1
Assay [26] deals with Mus musculus. Kind of assay: Compound was evaluated for inhibitory activity in vivo against P388 leukemia cells in mice at a dose of 1.56 mg/kg upon intraperitoneal administration. The class given is functional. The method in brief: as §1

SMILES strings stand for the structures. Activity calls are given as the source filed them. The calls are words filed in the database; no cut-off is given here.

With `CNCCN1C(=O)c2cccc3cc([N+](=O)[O-])cc(c23)C1=O.Cl`, the T/C in the assay with Mus musculus [1] is reported as 129; in the assay on Mus musculus [3], 139; with P388 [4] it was 177. The Cytotoxic concentration in the assay on L1210 [2] was found to be 0.266 µM.

On to `O=C1c2cccc3cc([N+](=O)[O-])cc(c23)C(=O)N1CCNCCO`, for which the T/C turned out to be 112 in the assay with Mus musculus [5]; 163 in the assay on P388 [6]; 219 in the assay with Mus musculus [8]; 137 with Mus musculus [3]; 142 with Mus musculus [9]; 216 with Mus musculus [10]. The T/C turned out to be 174 in the assay on Mus musculus [11] and 151 in the assay with P388 [4]. In addition, the Cytotoxic concentration in the assay listed under Homo sapiens [7] worked out at 388 nM.

On to `COc1ccc2c3c(ccc(OC)c13)C(=O)N(CCN(C)C)C2=O`, for which the T/C in the assay with Mus musculus [12] is recorded as 123; with P388 [6], 102; with P388 [14] it was 120; with P388 [15], 118. For the same compound, the Cytotoxic concentration entry in the assay on L1210 [13] is “inactive”.

Turning to `CN(C)CCN1C(=O)c2cc(O)cc3cc(O)cc(c23)C1=O`, the T/C worked out at 149 in the assay on Mus musculus [12]; 130 in the assay on P388 [6]; 140 in the assay with Mus musculus [16]; 142 in the assay on P388 [14]; 148 in the assay on P388 [15]; 122 with P388 [4]. The Cytotoxic concentration in the assay with L1210 [2] is 3.54 µM. Also, the Cytotoxic concentration entry in the assay listed under Homo sapiens [17] is “inactive”.

Consider `O=C1OCCN1CCN1C(=O)c2cc([N+](=O)[O-])cc3cc([N+](=O)[O-])cc(c23)C1=O`, for which the T/C in the assay on Mus musculus [18] is listed as 119; in the assay with Mus musculus [20], 109. Moreover, the Cytotoxic concentration entry in the assay listed under Homo sapiens [19] was “inactive”. In the assay with L1210 [2], this compound came in with a Cytotoxic concentration of 2.02 µM.

Turning to `Cl.O=C1c2cccc3cc([N+](=O)[O-])cc(c23)C(=O)N1CCN1CCCCC1`, the T/C with P388 [6] turned out to be 137; in the assay on P388 [14], 176; in the assay with P388 [4], 119. In addition, the Cytotoxic concentration with L1210 [2] turned out to be 0.59 µM.

For the compound `Cl.O=C1c2cc([N+](=O)[O-])cc3cc([N+](=O)[O-])cc(c23)C(=O)N1CCN1CCOCC1`, the T/C in the assay on P388 [6] is 131; in the assay on P388 [14] it was 147; in the assay on P388 [4], 112. For the same compound, the Cytotoxic concentration in the assay with L1210 [2] is 1.13 µM; in [21], 722 nM.

Take `CN(C)CCN1C(=O)c2cccc3cc(O)cc(c23)C1=O`: the figures for the T/C in the assay on Mus musculus [12] and with P388 [15] were 142 and 115, respectively. Also, in the assay with L1210 [2], the Cytotoxic concentration was 1.64 µM. For the same compound, the Cytotoxic concentration result in the assay listed under Homo sapiens [17] is “inactive”.

For the compound `CCN(CC)CCN1C(=O)c2cccc3cc([N+](=O)[O-])cc(c23)C1=O.Cl`, the T/C with P388 [6] worked out at 149; in the assay on P388 [4] it was 120. Also, the Cytotoxic concentration with L1210 [2] came out at 1.37 µM.

For `CN(C)CCN1C(=O)c2ccc(Cl)c3c(Cl)ccc(c23)C1=O`, in the assay on P388 [6], the T/C is reported as 107. Further, the Cytotoxic concentration with L1210 [2] was determined as 0.699 µM.

Take `CN(C)CCN1C(=O)c2cccc3cc(N)cc(c23)C1=O` [AMONAFIDE]: the T/C in the assay with Mus musculus [22] stood at 144; in the assay with Mus musculus [23] it was 135; with Mus musculus [24] it was 177; with Mus musculus [25] it was 142.

Turning to `CN(C)CCN1C(=O)c2cccc3cc([N+](=O)[O-])cc(c23)C1=O.Cl`, the T/C worked out at 138 in the assay on Mus musculus [1], 121 in the assay with Mus musculus [26] and 164 in the assay with Mus musculus [3]. Also, the Cytotoxic concentration in the assay listed under Homo sapiens [7] came to 106 nM; in the assay on L1210 [2], 0.151 µM.

On to `Cl.O=C1c2cccc3cc([N+](=O)[O-])cc(c23)C(=O)N1CCN1CCNCC1`, for which the T/C with P388 [6] was found to be 129; with P388 [14], 136; with P388 [4] it was 116. In the assay with L1210 [2], the Cytotoxic concentration is 1.38 µM.

In the case of `Cl.O=C1c2cccc3cc([N+](=O)[O-])cc(c23)C(=O)N1CCN1CCOCC1`, the Cytotoxic concentration entry with L1210 [13] is “inactive”. The values for the T/C in the assay with P388 [14] and with P388 [15] were 105 and 183, respectively.

(Values after ChEMBL document CHEMBL1123030, “N-(Aminoalkyl)imide antineoplastic agents. Synthesis and biological activity” (J Med Chem, 1985).)
